Results collected from several papers.
Each line is one published result; the experiments were not run side by side.
Target: Serine/threonine-protein kinase ICK (CILK1, Homo sapiens, UniProt Q9UPZ9)
One construct used (Q9UPZ9 1-632): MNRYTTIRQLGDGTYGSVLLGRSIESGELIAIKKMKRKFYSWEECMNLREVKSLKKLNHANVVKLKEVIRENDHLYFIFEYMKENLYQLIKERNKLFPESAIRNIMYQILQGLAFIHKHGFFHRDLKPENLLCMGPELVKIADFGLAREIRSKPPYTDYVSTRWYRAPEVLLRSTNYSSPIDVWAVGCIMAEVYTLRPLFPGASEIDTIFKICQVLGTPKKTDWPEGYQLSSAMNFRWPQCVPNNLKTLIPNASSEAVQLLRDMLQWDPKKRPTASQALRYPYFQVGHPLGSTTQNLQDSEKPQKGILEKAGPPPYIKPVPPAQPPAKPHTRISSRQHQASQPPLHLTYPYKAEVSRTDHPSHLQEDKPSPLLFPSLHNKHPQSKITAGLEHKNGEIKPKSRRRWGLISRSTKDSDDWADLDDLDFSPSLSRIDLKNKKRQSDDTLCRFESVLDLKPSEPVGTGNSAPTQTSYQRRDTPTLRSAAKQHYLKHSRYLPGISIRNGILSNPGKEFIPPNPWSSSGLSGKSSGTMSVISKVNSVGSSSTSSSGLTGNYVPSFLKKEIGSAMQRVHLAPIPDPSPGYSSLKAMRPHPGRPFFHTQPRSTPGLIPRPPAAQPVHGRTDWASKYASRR

CC1CCCN1c1nccc(-c2cnn3ncccc23)n1 (stereo not drawn)  remaining binding (binding; 1 µM): 100%
Nc1cnc(N2CCc3cc(S(=O)(=O)Nc4c(F)cc(Cl)cc4F)cc(N4CCCC4=O)c32)nc1  remaining binding (cell-free assay; competition with immobilised ligand; 1 µM): 80%
O=C(c1ccc(Nc2ncc(Cl)c(-c3ccc(Cl)s3)n2)cc1)N1CCC(N2CCCC2)CC1  remaining binding (binding; competition with immobilised ligand; 1 µM): 32%
CCOCCn1cc(C(=O)Nc2ccc(-n3nc(-c4cccnc4)cc3C(F)(F)F)cn2)ccc1=O  remaining binding (cell-free assay; competition with immobilised ligand; 1 µM): 99%
N[C@H]1CCN(c2nccc(-c3cnn4ncccc34)n2)C1  remaining binding (binding; 1 µM): 100%
C[C@@]1(Cc2ccc(C#N)cc2)C(=O)N(c2cc(Cl)cc(Cl)c2)c2ncc(C(=O)NC3(c4nc(C5CCC5)no4)CC3)n21  remaining binding (cell-free assay; competition with immobilised ligand; 1 µM): 100%
O=C(NCC1CCOCC1)c1n[nH]cc1NC(=O)c1c(F)cccc1F  remaining binding (binding; competition with immobilised ligand; 1 µM): 5.7%
CNC(=O)[C@@H]1CC[C@@H](n2c(-c3ccc4cnccc4c3)nc3ccc(C(=O)NCc4cccc(C(N)=O)c4)cc32)C1  remaining binding (binding; competition with immobilised ligand; 1 µM): 100%
Cc1cnn2ncc(-c3ccnc(N(C)C)n3)c2c1  remaining binding (binding; 1 µM): 82%
O=C(NCCCN1CCOCC1)c1ccc(Nc2nccc(-c3cc4ccccc4s3)n2)cc1  remaining binding (binding; competition with immobilised ligand; 1 µM): 64%
C[C@H]1CCN(c2nccc(-c3cnn4ncccc34)n2)C1  remaining binding (binding; 1 µM): 64%
Nc1ncc2c(n1)-c1c([nH]c3ccc(C#CC4CC4)cc13)CCCC2  remaining binding (binding; competition with immobilised ligand; 1 µM): 98%
O=C(Nc1cccnn1)N1CC(C/C=C/c2cncc(Oc3ccc(C(F)(F)F)cn3)n2)C1  remaining binding (cell-free assay; competition with immobilised ligand; 1 µM): 80%
c1cnn2ncc(-c3ccnc(N4CCC45COC5)n3)c2c1  remaining binding (binding; 1 µM): 69%
CNCc1ccccc1-c1csc([C@H](C)Nc2nc(C)nc3cc(OC)c(OC)cc23)c1  remaining binding (cell-free assay; competition with immobilised ligand; 1 µM): 86%
FC(F)(F)Oc1cccc(-c2cnc3ccc(-c4ccncc4)nn23)c1  remaining binding (cell-free assay; competition with immobilised ligand; 5 µM): 4.5%
CN(c1nccc(-c2cnn3ncccc23)n1)C1CC1  remaining binding (binding; 1 µM): 100%
C=CC(=O)N1CCC(C(=O)NCC(=O)N2CCN(c3nc(-c4cnc(N)nc4C(F)F)nc(N4CCOCC4)n3)CC2)CC1  remaining binding (binding; competition with immobilised ligand; 1 µM): 95%
COc1cnc(Nc2cccc(S(N)(=O)=O)c2)nc1N1CCN(c2ccccc2)C(=O)C1  remaining binding (binding; competition with immobilised ligand; 1 µM): 75%
O=C(NCCCN1CCOCC1)c1ccc(Nc2ncc(Cl)c(-c3ccc(Cl)s3)n2)cc1  remaining binding (binding; competition with immobilised ligand; 1 µM): 62%
COc1cccc(CNC(=O)c2nc3scc(COCc4ccc(C(=O)O)cc4)c3c(=O)[nH]2)c1  remaining binding (cell-free assay; competition with immobilised ligand; 1 µM): 66.1%
